Article PMC3785103 (Molecular pharmaceutics, 2013)
Like-named read-outs stand apart in the source and are kept apart here. [ ]: non-standard residue; d: D form. d2Nal = N[C@H](Cc1ccc2ccccc2c1)C(=O)O; Nle = CCCC[C@H](N)C(=O)O

Columns and labels:
MC5R [1] = conditions: read-out: Ki for MC5R; unlabeled peptide ligands; cited from earlier work
MC1R = conditions: read-out: Ki for MC1R, cited from earlier work
[2] = test system: A375/MC1R and A375 xenograft tumors; test: in vivo; conditions: female, nu/nu, mouse, 5 nmol/kg
in vivo = conditions: female, nu/nu, mouse
[3] = set-up: species or system mouse; conditions: mean±s.d. of 10 simulations
MC5R [4] = test: Co-injection of MC5R-selective ligand to block kidney uptake of probe; format: in vivo, mouse; conditions: 5 nmol/kg MC1RL-800 co-injected with 1 nmol/kg MC5R-selective ligand, 2 h
Procedure, shortened: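 Female nu/nu mice (6–8 weeks) carried s.c. xenografts: 1 × 10⁶ A375/MC1R cells in the right flank and parental A375 cells in the left. At 500–800 mm³ tumor volume, mice received 5 nmol/kg MC1R ligand–IRDye800CW i.v. (tail vein, in 100 μL sterile saline) co-injected with 1 nmol/kg MC5R-specific ligand. Fluorescence imaging used mean pre-injection tumor signal subtracted from normalized post-injection ROI intensities.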

Compound	Ki (MC5R [1]) [nM]	Ki (MC1R; unlabeled peptide ligands) [nM]	half-life (clearance) in the tumor [2] [h]	half-life (in vivo; 5 nmol/kg, half-life (clearance) in the tumor) [h]	half-life (in vivo; half-life (clearance) in negative tissue) [h]	Kki, rate of accumulation of ligand in the kidney specific binding compartment [3]	Kko, rate of clearance of ligand from kidney back to the bloodstream [3] [h⁻¹]	Kni, rate of accumulation in non-specific tissue [3]	Kno, rate of clearance from non-specific tissue [3] [h⁻¹]	Kto, rate of clearance from tumor specific binding compartment [3]	Kti, rate of probe accumulation in tumor specific binding compartment ([3]; fit to 3 nmol/kg ex vivo data)	Ki (MC1R; NIRF dye conjugates) [nM]	decrease of A375/MC1R tumor signal (MC5R [4]) [%]
4-phenylbutyryl-His-DPhe-Arg-Trp-Gly-Lys(hex-5-ynoyl)-NH2 [unlabeled ligand]	46	0.24											
H-YV[Nle]GH[d2Nal]R[dF]DRFG-NH2 [reference compound]	0.71	5.6											
CC1(C)C(=CC=C2CCCC(C=CC3=[N+](CCCCS(=O)(=O)[O-])c4ccc(S(=O)(=O)O)cc4C3(C)C)=C2Oc2ccc(S(=O)(=O)O)cc2)N(CCCCCC(=O)NCCN2C(=O)CC(SCCC(=O)NCCCC[C@H](NC(=O)CNC(=O)[C@H](Cc3c[nH]c4ccccc34)NC(=O)[C@H](CCCNC(=N)N)NC(=O)[C@@H](Cc3ccccc3)NC(=O)[C@H](Cc3c[nH]cn3)NC(=O)CCCc3ccccc3)C(N)=O)C2=O)c2ccc(S(=O)(=O)O)cc21 (stereo partly drawn) [MC1RL-800, 4-phenylbutyryl-His-DPhe-Arg-Trp-Gly-Lys(Mpr-IRDye800CW)-NH2]			~22	22	16	1E-2+6.8E-3 (NU.h)^−1	0.96 ± 0.14	1.8 ± 0.2 (NU.h)^−1	2.3 ± 0.6	26+12 (h)^−1	2.7+1.4 (NU.h)^−1	0.4 ± 0.1	28
